Bridge positions count the residues as written; N and C are the ends. Square brackets hold non-standard residues; d marks the D form. Peptide text beside a SMILES is read from it. * marks the point of attachment. X1 = CN(C)c1ccc2c(-c3ccc(C(=O)*)cc3C(=O)[O-])c3ccc(=[N+](C)C)cc-3oc2c1; R5 = C=CCCC[C@@](C)(N)C(=O)O; S5 = C=CCCC[C@](C)(N)C(=O)O
Tests used:
[1] = target: T1, His-EIN3-FLAG (His6-SUMO-EIN3(200–500)-FLAG) (Arabidopsis thaliana, UniProt O24606); assay: Fluorescence anisotropy; type: binding
T1 sequence (O24606 200-500): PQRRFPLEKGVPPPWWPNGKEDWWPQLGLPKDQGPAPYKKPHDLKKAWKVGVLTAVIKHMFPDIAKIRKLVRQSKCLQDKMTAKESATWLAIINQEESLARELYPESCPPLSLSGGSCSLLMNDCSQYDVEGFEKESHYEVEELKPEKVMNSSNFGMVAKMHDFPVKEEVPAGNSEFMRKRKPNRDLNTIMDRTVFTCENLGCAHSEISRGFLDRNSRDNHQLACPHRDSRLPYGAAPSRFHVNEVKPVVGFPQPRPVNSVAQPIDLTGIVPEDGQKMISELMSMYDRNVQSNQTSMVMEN
How it was run: (§1)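 FA titration at 25°C in 20 mM Tris-HCl pH 8.0, 200 mM NaCl, 10% glycerol, 10% cOmplete EDTA-free, with 2-mercaptoethanol (EIN3/EIL1 family). Protein added dropwise to 100 nM TMR-labelled peptide; His-EIN3-FLAG titrated 0–2 µM. Anisotropy read at ex/em 543/573.5 nm. Each point is the average of three independent measurements. Apparent Kd obtained by nonlinear curve fitting.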

[2] = test system: His-MpMYC-Y-FLAG (MpMYC-Y(102-299)); assay: Fluorescence anisotropy; type: binding, Marchantia polymorpha; conditions: ratio of Kd of 1 to Kd of the peptide
How it was run: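 FA titration of 100 nM TMR-labelled peptide with His-MpMYC-Y-FLAG (0–2 µM), added dropwise. Conditions: 25°C, 20 mM Tris-HCl pH 8.0, 200 mM NaCl, 10% glycerol, 10% cOmplete EDTA-free, no 2-mercaptoethanol (MYC family). Read at ex/em 543/573.5 nm, triplicate points. Apparent Kd from nonlinear fitting; values compared as Kd ratios.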

[3] = test system: JA-responsive marker genes in Arabidopsis seedlings; assay: RT-qPCR of JA-responsive marker genes in A. thaliana; type: in vivo, Arabidopsis thaliana
How it was run: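 Col-0 or mutant (e.g. myc234) seedlings grown at 22°C, 16 h light/8 h dark. At 7 days, treated in half-strength MS liquid medium with MeJA (50 µM) and/or test compound (10 µM). Exposure 2 h for AOS, OPR3, MYC2, ORA59 and 8 h for VSP2, PDF1.2, ACT. Total RNA extracted; oligo-dT-primed cDNA; RT-qPCR (n = 4). One-way ANOVA/Tukey's HSD.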

[4] = test system: M. polymorpha gemmalings (Tak-1); assay: Growth; type: in vivo, Marchantia polymorpha; conditions: Tak-1 gemmalings, 4 (10 µM) with OPDA (50 µM), n = 24
How it was run: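 Tak-1 gemmalings grown 2 weeks on half-strength Gamborg's B5 with 1% agar, containing OPDA (50 µM) ± test compound (10 µM). Continuous light 50–60 µmol m-2 s-1, 22°C. Plant area measured in mm2 (n = 24). Experiment repeated three times; one-way ANOVA/Tukey's HSD, P < 0.01.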

[5] = test system: A. thaliana seedlings (Col-0); assay: Secondary metabolite quantification in A. thaliana; type: in vivo, Arabidopsis thaliana; conditions: Col-0 seedlings, 4 (10 µM) with MeJA (50 µM), 4 days, n = 4, LC/MS
How it was run: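 7-day-old Col-0 seedlings treated 4 days with MeJA (50 µM) ± test compound (10 µM). Glucobrassicin (i-3ym) and p-coumaroyl agmatine accumulation quantified (n = 4). Experiment repeated three times; one-way ANOVA/Tukey's HSD, P < 0.01.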

[6] = target: T2, His-EIL1-FLAG (Arabidopsis thaliana, UniProt Q9SLH0); assay: Fluorescence anisotropy; type: binding
T2 sequence (Q9SLH0 201-501): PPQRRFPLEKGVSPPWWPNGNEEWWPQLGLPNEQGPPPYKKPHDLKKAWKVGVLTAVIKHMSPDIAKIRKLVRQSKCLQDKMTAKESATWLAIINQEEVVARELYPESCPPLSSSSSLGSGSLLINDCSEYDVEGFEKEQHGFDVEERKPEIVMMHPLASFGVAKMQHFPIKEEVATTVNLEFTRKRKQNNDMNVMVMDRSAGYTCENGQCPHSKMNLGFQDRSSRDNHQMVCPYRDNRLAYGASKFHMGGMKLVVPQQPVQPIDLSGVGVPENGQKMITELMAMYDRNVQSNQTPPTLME
How it was run: as §1

[7] = test system: A. thaliana seedlings (Col-0); assay: Root growth of A. thaliana seedlings with MeJA; type: in vivo, Arabidopsis thaliana; conditions: Col-0 seedlings, co-treatment 4 (10 µM) with MeJA (50 µM), n = 15
How it was run: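 Surface-sterilized Col-0 seeds stratified 2–3 days at 4°C. Grown on half-strength MS plates (2% sucrose, 0.4% gellan gum) with MeJA (50 µM) ± test compound (10 µM), under 16 h light (75 µmol m-2 s-1)/8 h dark at 22°C. Whole-seedling root length measured (n = 15). Repeated three times; one-way ANOVA/Tukey's HSD, P < 0.01.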

[8] = target: T3, biotin-MED25^CMIDM/His-MYC3-FLAG complex (Arabidopsis thaliana, UniProt Q9FIP9); assay: AlphaLISA inhibitory assay MED25CMIDM/MYC3; type: biochemical
T3 sequence (Q9FIP9 44-238): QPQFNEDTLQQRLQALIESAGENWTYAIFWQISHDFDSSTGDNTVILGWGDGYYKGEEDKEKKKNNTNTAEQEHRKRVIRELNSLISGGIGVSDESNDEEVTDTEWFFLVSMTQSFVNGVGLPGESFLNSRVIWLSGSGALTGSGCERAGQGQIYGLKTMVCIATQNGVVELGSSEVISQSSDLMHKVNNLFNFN
How it was run: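 Competition AlphaLISA: biotin-MED25CMIDM (150 nM) with His-MYC3-FLAG (50 nM). TMR-conjugated test peptides titrated 0–3 µM to generate inhibition curves. Run in triplicate; mean and SD reported.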

[9] = test system: OPDA-responsive marker genes in Marchantia gemmalings; assay: RT-qPCR of OPDA-responsive marker genes in M. polymorpha; type: in vivo, Marchantia polymorpha; conditions: 4 (10 µM) with OPDA (50 µM), 6 h
[10] = target: T4, His-MYC3-FLAG (His6-SUMO-MYC3(44–238)-FLAG) (Arabidopsis thaliana, UniProt Q9FIP9); assay: Fluorescence anisotropy; type: binding
T4 sequence (Q9FIP9 44-238): T3 sequence (Q9FIP9 44-238)

## CC[C@H](C)[C@H](NC(=O)[C@H](CCCCN)NC(=O)[C@H](CO)NC(=O)[C@@H](NC(=O)[C@]1(C)CCCC=CCCC[C@](C)(NC(=O)[C@H](CCCNC(=N)N)NC(=O)[C@H](Cc2ccccc2)NC(=O)[C@H](CO)NC(=O)[C@H](CCCNC(=N)N)NC(=O)[C@H](CCCNC(=N)N)NC(=O)[C@H](CCCNC(=N)N)NC(=O)[C@H](CC(=O)O)NC(=O)[C@H](CC(C)C)NC(=O)[C@H](Cc2ccccc2)NC(=O)[C@H](CCCCN)NC(=O)[C@H](CCC(N)=O)NC(=O)[C@H](Cc2ccccc2)NC(=O)c2ccc(-c3c4ccc(=[N+](C)C)cc-4oc4cc(N(C)C)ccc34)c(C(=O)[O-])c2)C(=O)N[C@@H]([C@@H](C)CC)C(=O)N[C@@H](CCC(N)=O)C(=O)NCC(=O)N1)[C@@H](C)CC)C(=O)N[C@@H](CC(=O)O)C(=O)N1CCC[C@H]1C(=O)N[C@@H](CCC(=O)O)C(=O)N[C@]1(C)CCCC=CCCC[C@@](C)(C(=O)N[C@@H](CC(C)C)C(=O)N[C@@H](CC(C)C)C(=O)N[C@@H](C)C(=O)N[C@@H](CO)C(=O)N[C@H](C(=O)O)[C@@H](C)O)NC(=O)[C@H](CCCCN)NC(=O)[C@H]([C@@H](C)CC)NC1=O [compound 4] (X1-FQKFLDRRRSFR[S5]IQG[S5]ISKIDPE[R5]IK[S5]LLAST-OH; staple 13-17, 25-28)
[1]
  Kd: 105 nM
[2]
  fold lower Kd with MpMYC-Y than 1: 46 fold
[3]; 7-day-old Col-0, 4 (10 µM) alone without MeJA, 2 or 8 h
  marker gene expression, peptide alone: almost no effects
[3]; 7-day-old Col-0, 4 (10 µM) with MeJA (50 µM), 2 or 8 h
  expression of ORA59 and ACT (EIN3/EIL1-marker genes): activated
[3]; 7-day-old Col-0, 4 (10 µM) with MeJA (50 µM), 2 or 8 h, n = 3 or 4
  MeJA-induced expression of MYC-mediated marker genes (VSP2, AOS, OPR3, MYC2): significantly suppressed
[3]; 7-day-old Col-0, 4 (10 µM) with MeJA (50 µM), 8 h
  expression of PDF1.2 (EIN3/EIL1-mediated marker gene) compared with MeJA alone: strongly activated
[3]; MYC triple mutant myc234, 4 (10 µM) with MeJA (50 µM), 8 h, n = 4
  expression pattern of VSP2 and PDF1.2 on myc234 compared to MeJA alone: did not significantly change
[3]; ein2-1 mutant, 4 (10 µM) with MeJA (50 µM), 8 h, n = 3 or 4
  expression pattern of VSP2 and PDF1.2 on ein2-1 compared to MeJA alone: did not significantly change
[4]
  effect on OPDA growth inhibitory effects (plant area): partially suppressed
[5]
  MeJA-triggered accumulation of p-coumaroyl agmatine (CouAgm) compared to MeJA alone: significantly enhanced
  MeJA-triggered glucosinolate (glucobrassicin, i-3ym) accumulation: significantly suppressed
[6]
  Kd: 116 nM
[7]
  effect on MeJA growth inhibitory effects (root length): partially suppressed
[8]
  Ki: 71 nM
[9]
  bioactivity on marker gene expression in MpMYC-Y knockout mutant mpmycy: completely abolished
[10]
  Kd: 5 nM
[10]; ratio of Kd of 1 to Kd of the peptide
  fold lower Kd with His-MYC3-FLAG than that of 1: 42 fold

— article PMC11319934 (PNAS Nexus, 2024)
